Measured values collected from several papers.
Compare with care: the assays were run in different laboratories.
Target: Tyrosine-protein kinase FRK (FRK, Homo sapiens, UniProt P42685)

Compound	read-out	technique	tested at	remaining binding [%]
CN(c1nccc(-c2cnn3ncccc23)n1)C1CC1	binding		1 µM	85
O=C(NCCCN1CCOCC1)c1ccc(Nc2nccc(-c3cc4ccccc4s3)n2)cc1	binding	competition with immobilised ligand	1 µM	99
N#Cc1ccc(Nc2ccc3[nH]c(=O)[nH]c3c2)c(Cl)c1	cell-free assay	competition with immobilised ligand	1 µM	73
N[C@H]1CCN(c2nccc(-c3cnn4ncccc34)n2)C1	binding	competition with immobilised ligand	1 µM	100
COc1ccc2c(c1)O[C@@H](c1ccc(OC)c(OC)c1)C[C@H]2NC(=O)C1(c2ccc3c(c2)OC(F)(F)O3)CC1	cell-free assay	competition with immobilised ligand	1 µM	100
C[C@@H]1CCN(c2nccc(-c3cnn4ncccc34)n2)C1	binding		1 µM	100
Nc1c(C(=O)NCc2ccc(C(=O)NCCCC3CCCCC3)cc2)cnn1-c1ccccc1	cell-free assay	competition with immobilised ligand	0.1 µM	100
COc1cnc(Nc2cccc(S(N)(=O)=O)c2)nc1N1CCN(c2ccccc2)CC1	binding	competition with immobilised ligand	1 µM	100
CC1CCCN1c1nccc(-c2cnn3ncccc23)n1 (stereo not shown)	binding	competition with immobilised ligand	1 µM	88
Nc1ncc2c(n1)-c1c([nH]c3ccc(C#CC4CC4)cc13)CCCC2	binding	competition with immobilised ligand	1 µM	95
CNC(=O)Nc1ccc2c(c1)[C@@]1(CC2)OC(=O)N(CC(=O)N(Cc2ccc(F)cc2)[C@@H](C)C(F)(F)F)C1=O	cell-free assay	competition with immobilised ligand	1 µM	95
O=C(c1ccc(Nc2nccc(-c3cc4ccccc4s3)n2)cc1)N1CCC(N2CCCC2)CC1	binding	competition with immobilised ligand	1 µM	83
CS(=O)(=O)N1CCCC(NC(=O)[C@H](CCC2CCCCC2)NC(=O)c2ccc(CNc3ncnc4c3nnn4-c3ccccc3)cc2)C1 (stereo partly shown)	cell-free assay	competition with immobilised ligand	0.1 µM	60
COc1cnc(Nc2cccc(S(N)(=O)=O)c2)nc1N1CCN(c2ccccc2)C(=O)C1	binding	competition with immobilised ligand	1 µM	100
CN1CCN(c2cnc3c(C4CCN(C(=O)c5ccc(OC(F)(F)F)cc5N)CC4)ncnc3c2)CC1	cell-free assay	competition with immobilised ligand	1 µM	100
COc1ncc2cc3ccccc3nc2c1C#N	cell-free assay	competition with immobilised ligand	5 µM	99
O=C(Nc1c[nH]nc1C(=O)NC1CCNCC1)c1cc(F)cc(F)c1	binding	competition with immobilised ligand	1 µM	82
CN(CCCC(F)(F)F)c1nccc(-c2cnn3ncccc23)n1	binding		1 µM	93
NS(=O)(=O)c1cc(NC(=O)C2(c3ccccc3Cl)CC2)ccc1Oc1cccc(Cl)c1	cell-free assay	competition with immobilised ligand	1 µM	99
CCN1CCN(Cc2ccc(C(=O)Nc3ccc(C)c(Oc4ccc5c(c4)CC(=O)N5)c3)cc2C(F)(F)F)CC1	binding	competition with immobilised ligand	1 µM	13
CN(C)c1ncc(F)c(-c2cnn3ncccc23)n1	binding	competition with immobilised ligand	1 µM	100
O=C(c1ccc(Nc2ncc(Cl)c(-c3ccc(Cl)s3)n2)cc1)N1CCC(N2CCCC2)CC1	binding	competition with immobilised ligand	1 µM	97
